Series [1] concerns MKN-28. The series can be described thus: Antitumor activity against human MKN28 cells xenografted athymic mouse assessed as inhibition of tumor volume at 3 mg/kg, po administered in q4dx4 schedule. In kind it is functional. An outline of the steps:
(§1)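 Oral dosing on an intermittent q4dx4 schedule in mice bearing MKN-28 gastric carcinoma xenografts. Tumor volume inhibition % is relative to controls. Body weight loss % is the loss induced by drug treatment.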
A general note: Xenograft models place foreign cells or tissue in a host animal.

Series [2] relates to MKN-28. The series can be described thus: Antitumor activity against human MKN28 cells xenografted athymic mouse assessed as inhibition of tumor volume at 6 mg/kg, po administered in q4dx4 schedule. In kind it is functional. The method, boiled down:
as §1

Series [3] concerns MKN-28. The experiment in a line: Antitumor activity against human MKN28 cells xenografted athymic mouse assessed as inhibition of tumor volume at 12 mg/kg, po administered in q4dx4 schedule. In kind it is functional. The method, boiled down: as §1
Series [4] deals with Mus musculus. The series can be described thus: Toxicity in human MKN28 cells xenografted athymic mouse assessed as loss of body weight at 3 mg/kg, po administered in q4dx4 schedule. In kind it is organism-based, MKN-28. The arrangement: dose 3 mg/kg, route oral. Particulars: in vivo. The method, boiled down: as §1
Series [5] relates to Mus musculus. The series can be described thus: Toxicity in human MKN28 cells xenografted athymic mouse assessed as loss of body weight at 6 mg/kg, po administered in q4dx4 schedule. On the set-up: dose 6 mg/kg, route oral. Particulars: in vivo. In kind it is organism-based, MKN-28. The method, boiled down:
as §1

The test system of series [6] is Mus musculus. The series can be described thus: Toxicity in human MKN28 cells xenografted athymic mouse assessed as loss of body weight at 12 mg/kg, po administered in q4dx4 schedule. The conditions noted are these: in vivo. In kind it is organism-based, MKN-28. On the set-up: dose 12 mg/kg, route oral. An outline of the steps: as §1
Series [7] has as its system Mus musculus. The experiment in a line: Toxicity in human MKN28 cells xenografted athymic mouse assessed as survival at 3 mg/kg, po administered in q4dx4 schedule. In kind it is organism-based, MKN-28. The arrangement: dose 3 mg/kg, route oral. The conditions noted are these: in vivo. The method, boiled down:
(§2)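 Mice carried subcutaneous human tumor xenografts (CoBa, MKN-28 or Panc-1). They were dosed orally on an intermittent q4dx4 schedule, which was also used to set the maximum tolerated dose. Toxicity was scored as lethal toxicity, given as dead/treated mice. Drug-induced % body weight loss was also recorded.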

Series [8] concerns Mus musculus. The experiment in a line: Toxicity in human MKN28 cells xenografted athymic mouse assessed as survival at 6 mg/kg, po administered in q4dx4 schedule. In kind it is organism-based, MKN-28. On the set-up: dose 6 mg/kg, route oral. The conditions noted are these: in vivo. An outline of the steps:
as §2

The test system of series [9] is Mus musculus. The series can be described thus: Toxicity in human MKN28 cells xenografted athymic mouse assessed as survival at 12 mg/kg, po administered in q4dx4 schedule. The arrangement: dose 12 mg/kg, route oral. In kind it is organism-based, MKN-28. The conditions noted are these: in vivo. An outline of the steps: as §2
The test system of series [10] is PANC-1. The series can be described thus: Antitumor activity against human Panc1 cells xenografted athymic mouse assessed as inhibition of tumor volume at 14 mg/kg, po administered in q4dx4 schedule. In kind it is functional. The method, boiled down: (§3)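 Human tumor xenografts (CoBa colon, MKN-28 gastric, Panc-1 pancreatic) grown subcutaneously in mice. Drug given orally on an intermittent q4dx4 schedule. Read-out is % tumor volume inhibition in treated versus control mice. Complete responses were scored as tumor disappearance lasting at least ten days.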

Series [11] concerns PANC-1. The series can be described thus: Antitumor activity against human Panc1 cells xenografted athymic mouse assessed as inhibition of tumor volume at 15 mg/kg, po administered in q4dx4 schedule. In kind it is functional. An outline of the steps: as §3
Series [12] relates to Mus musculus. The series can be described thus: Toxicity in human Panc1 cells xenografted athymic mouse assessed as loss of body weight at 14 mg/kg, po administered in q4dx4 schedule. In kind it is organism-based, PANC-1. On the set-up: dose 14 mg/kg, route oral. The conditions noted are these: in vivo.
Series [13] deals with Mus musculus. The series can be described thus: Toxicity in human Panc1 cells xenografted athymic mouse assessed as loss of body weight at 15 mg/kg, po administered in q4dx4 schedule. In kind it is organism-based, PANC-1. The arrangement: dose 15 mg/kg, route oral. The conditions noted are these: in vivo.
For series [14], the system named is Mus musculus. The experiment in a line: Toxicity in human Panc1 cells xenografted athymic mouse assessed as survival at 14 mg/kg, po administered in q4dx4 schedule. In kind it is organism-based, PANC-1. The arrangement: dose 14 mg/kg, route oral. Particulars: in vivo. The method, boiled down: as §2
Series [15] concerns NCI-H460. The series can be described thus: Antiproliferative activity against human H460 cells after 1 hr of drug exposure measured after 72 hrs. In kind it is functional, cell-based. An outline of the steps:
(§4)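 Growth inhibition after 1-h drug exposure; IC50 is the concentration giving 50% reduction of cell growth versus untreated controls. Values are means ± SD from at least three experiments.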

In series [16] the test system is HT-29. The series can be described thus: Antiproliferative activity against human HT29 cells after 1 hr of drug exposure measured after 72 hrs. In kind it is functional, cell-based. An outline of the steps:
as §4

Series [17] deals with HT-29. The series can be described thus: Antiproliferative activity against BCRP overexpressing mitoxantrone-resistant human HT29 cells after 1 hr of drug exposure measured after 72 hrs. In kind it is functional, cell-based. An outline of the steps:
as §4

The test system of series [18] is HT-29. The series can be described thus: Resistant index, ratio of IC50 for BCRP overexpressing mitoxantrone-resistant human HT29 cells to IC50 for human HT29 cells. In kind it is functional. An outline of the steps:
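Resistance index in HT29/mit, the BCRP-overexpressing subline. IC50 values come from the 1-h exposure growth inhibition assay, as 50% growth reduction versus untreated controls.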

The nature of series [19]: Antitumor activity against human CoBa cells xenografted athymic mouse assessed as inhibition of tumor volume at 15 mg/kg, po administered in q4dx4 schedule. In kind it is functional. An outline of the steps:
as §3

The test system of series [20] is Mus musculus. The series can be described thus: Toxicity in human CoBa cells xenografted athymic mouse assessed as loss of body weight at 15 mg/kg, po administered in q4dx4 schedule. In kind it is organism-based. The arrangement: dose 15 mg/kg, route oral. The conditions noted are these: in vivo. The method, boiled down:
(§5)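 Mice bearing subcutaneous CoBa colon carcinoma were treated on a q4dx4 schedule, orally or, for CPT11, at 50 mg/kg. Body weight loss % is the loss induced by drug treatment.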

Series [21] deals with Mus musculus. The experiment in a line: Toxicity in human CoBa cells xenografted athymic mouse assessed as loss of body weight at 20 mg/kg, po administered in q4dx4 schedule. In kind it is organism-based. On the set-up: dose 20 mg/kg, route oral. Particulars: in vivo. The method, boiled down:
as §5

Series [22] has as its system Mus musculus. The experiment in a line: Toxicity in human CoBa cells xenografted athymic mouse assessed as survival at 15 mg/kg, po administered in q4dx4 schedule. The conditions noted are these: in vivo. In kind it is organism-based. On the set-up: dose 15 mg/kg, route oral. The method, boiled down:
as §2

Series [23] in a line: Toxicity in po dosed human MKN28 cells xenografted athymic mouse administered in q4dx4 schedule. Particulars: in vivo. In kind it is organism-based, MKN-28.
The test system of series [24] is NCI-H460. The series can be described thus: Antiproliferative activity against human H460 cells after 2 hrs of drug exposure measured after 72 hrs. In kind it is functional, cell-based. The method, boiled down:
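Growth inhibition with IC50 taken after 2-h drug exposure, as the concentration giving 50% reduction of cell growth versus untreated controls.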

Series [25] can be described thus: Antitumor activity against human CoBa cells xenografted in athymic mouse assessed as inhibition of tumor volume at 2 mg/kg, po administered in q4dx4 schedule. In kind it is functional. An outline of the steps:
as §3

In series [26] the test system is Mus musculus. The experiment in a line: Toxicity in human CoBa cells xenografted athymic mouse assessed as loss of body weight at 2 mg/kg, po administered in q4dx4 schedule. In kind it is organism-based. The arrangement: dose 2 mg/kg, route oral. The conditions noted are these: in vivo. The method, boiled down:
as §5

For series [27], the system named is Mus musculus. The series can be described thus: Toxicity in human CoBa cells xenografted athymic mouse assessed as survival at 2 mg/kg, po administered in q4dx4 schedule. In kind it is organism-based. On the set-up: dose 2 mg/kg, route oral. Particulars: in vivo. An outline of the steps: as §2

SMILES strings stand for the structures.

The inhibition in vivo is the change of the read-out against control, counted positive when it falls. By IC50 is commonly meant the point on the concentration scale where inhibition reaches its midpoint. Low readings indicate greater potency, high ones weaker potency. On to `CCC1(O)CC(=O)OCc2c1cc1n(c2=O)Cc2c-1nc1ccccc1c2/C=N/OC(C)(C)C` (racemic), for which the inhibition in vivo at 3 mg/kg in [1] turned out to be 71%. Moreover, the inhibition in vivo at 6 mg/kg in series [2] amounted to 47%. Further, the inhibition in vivo at 12 mg/kg in [3] was 81%. For the same compound, the Activity in series [4] is listed as 0%; in series [5] it was 0%; in [6] it was 2%; in [7], “Non-toxic”; in series [8] it was “Non-toxic”; in [9], “Non-toxic”. The Activity in series [12] was 5%; in series [13], 16%; in series [14], “Non-toxic”; in series [20] it was 21%; in [21] it was 18%; in series [22] it was “Non-toxic”. The LCK in series [10] is listed as 1.4; in series [11] it was 1.6; in series [19], 1.3. Further, the inhibition in vivo at 14 mg/kg in [10] (Mus musculus, PANC-1) came out at 99%. Also, the IC50 in series [15] came out at 36.8 nM; in series [16], 41 nM; in series [17], 560 nM. Moreover, the “Ratio IC50” value in series [18] came to 14. Besides, in series [19] (Homo sapiens, CoBa), the inhibition in vivo at 15 mg/kg was determined as 95%. In addition, in series [23], the MTD is 12 mg/kg.

Consider `CCc1c2c(nc3ccc(O)cc13)-c1cc3c(c(=O)n1C2)COC(=O)[C@]3(O)CC` [7-ETHYL-10-HYDROXYCAMPTOTHECIN], for which the concentration for half-maximal inhibition (IC50) in series [15] was 220 nM; in [16], 670 nM; in series [17] it was 11500 nM. Besides, in series [18], the “Ratio IC50” value is 17.

On to `CC[C@@]1(O)C(=O)OCc2c1cc1n(c2=O)Cc2cc3ccccc3nc2-1` [CAMPTOTHECIN], for which the IC50 in [15] was 180 nM; in series [16], 3160 nM; in series [17], 8810 nM. Besides, the “Ratio IC50” value in series [18] turned out to be 2.8.

`CC[C@@]1(O)C(=O)OCc2c1cc1n(c2=O)Cc2c-1nc1ccccc1c2/C=N/OC(C)(C)C` [GIMATECAN]: the IC50 in series [15] was determined as 20 nM; in series [24] it was 15 nM; in series [16], 56 nM; in [17], 70 nM. The “Ratio IC50” value in [18] was found to be 1.2. Besides, the LCK in series [25] came out at 1.1. In series [25] (Homo sapiens, CoBa), the inhibition in vivo at 2 mg/kg stood at 90%. The results for the Activity in series [26] and in series [27] were 18% and “Non-toxic”, respectively.

In the case of `CC[C@@]1(O)CC(=O)OCc2c1cc1n(c2=O)Cc2cc3ccccc3nc2-1` [HOMOCAMPTOTHECIN], the IC50 in series [15] was found to be 49.6 nM; in [16], 440 nM; in series [17], 8550 nM. In series [18], the “Ratio IC50” value was found to be 19.

For `CC[C@@]1(O)C(=O)OCc2c1cc1n(c2=O)Cc2cc3c(CN(C)C)c(O)ccc3nc2-1` [TOPOTECAN], the IC50 came out at 1350 nM in series [16] and 46300 nM in series [17]. Moreover, the “Ratio IC50” value in [18] is reported as 34.

(Values after ChEMBL document CHEMBL1145627, “E-ring-modified 7-oxyiminomethyl camptothecins: Synthesis and preliminary in vitro and in vivo biological evaluation” (Bioorg Med Chem Lett, 2008).)
